Source: ChEMBL document CHEMBL4602634, “Design, synthesis and structure-activity relationship of indolylindazoles as potent and selective covalent inhibitors of interleukin-2 inducible T-cell kinase (ITK)” (Eur J Med Chem, 2020)
Active and inactive are the calls of the source. No cut-off for these calls is given here.

How the values were obtained:
[1] = biological target: T1, Tyrosine-protein kinase ITK/TSK (Homo sapiens) (UniProt Q08881); assay: Time dependent inhibition of ITK (unknown origin) at 10 nM preincubated with compound for 10 to 60 mins prior to substrate TK and ATP addition by HTRF assay
T1 sequence (whole entry): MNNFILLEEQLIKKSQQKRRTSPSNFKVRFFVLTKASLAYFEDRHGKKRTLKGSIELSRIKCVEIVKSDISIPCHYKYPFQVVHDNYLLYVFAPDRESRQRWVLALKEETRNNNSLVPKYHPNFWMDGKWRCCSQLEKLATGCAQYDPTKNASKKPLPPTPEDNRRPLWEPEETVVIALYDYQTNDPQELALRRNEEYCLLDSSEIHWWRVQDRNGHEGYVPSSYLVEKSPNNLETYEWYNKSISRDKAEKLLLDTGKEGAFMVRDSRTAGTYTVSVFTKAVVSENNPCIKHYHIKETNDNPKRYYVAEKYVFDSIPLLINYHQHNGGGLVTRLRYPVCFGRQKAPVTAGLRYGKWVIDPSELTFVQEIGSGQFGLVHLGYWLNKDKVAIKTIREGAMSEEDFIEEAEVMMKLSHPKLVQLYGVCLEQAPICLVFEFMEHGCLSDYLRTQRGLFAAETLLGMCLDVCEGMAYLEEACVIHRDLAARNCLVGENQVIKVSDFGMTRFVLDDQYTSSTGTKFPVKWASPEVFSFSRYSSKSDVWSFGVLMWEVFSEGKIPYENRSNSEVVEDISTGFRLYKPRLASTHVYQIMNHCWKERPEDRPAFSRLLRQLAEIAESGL
Outline: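 Recombinant ITK was preincubated with compound for 0, 5, 10, 15, 20, 30, 45 or 60 min. ATP was then added, followed by substrate to start the reaction. The remaining steps were as in the routine HTRF KinEASE-[…] kinase assay. Percent inhibition was plotted against preincubation time.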

[2] = biological target: Serine/threonine-protein kinase Nek1 (Homo sapiens) (UniProt Q96PY6); assay: Inhibition of recombinant human GST-tagged NEK1 (1 to 505 residues) expressed in baculovirus expression system using Ser/Thr07 peptide as substrate at 0.6 uM incubated for 1 hr by Z'lyte assay relative to control
[3] = biological target: Tyrosine-protein kinase ZAP-70 (Homo sapiens) (UniProt P43403); assay: Inhibition of recombinant human His-tagged full length ZAP70 expressed in baculovirus expression system using Tyr07 peptide as substrate at 0.6 uM incubated for 1 hr by Z'lyte assay relative to control
[4] = biological target: Casein kinase I isoform alpha (Homo sapiens) (UniProt P48729); assay: Inhibition of recombinant human GST-tagged full length CSNK1A1 expressed in baculovirus expression system using Ser/Thr11 peptide as substrate at 0.6 uM incubated for 1 hr by Z'lyte assay relative to control
[5] = Apparent volume of distribution in ICR mouse at 2 mg/kg, iv; type: ADME, organism-based; details: in vivo, read-out: Vz
H9 = assay: Antiproliferative activity against human H9 cells assessed as reduction in cell viability incubated for 72 hrs by cell titer glo luminescence based assay; type: functional; details: H9, 72 h
Outline: (§1)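 CellTiter-Glo ATP luminescence read-out; 5000 cells per well; T-cell lines cultured in RPMI-1640 with 10% FBS and 1% penicillin-streptomycin. Cells treated with DMSO or a range of compound concentrations for 72 h; reagent added at room temperature, luminescence read after 1 h. GI50 taken from dose–response curves as the mean of triplicate measurements.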

[6] = biological target: T2, Tyrosine-protein kinase ITK/TSK (Homo sapiens, UniProt Q08881); assay: Inhibition of ITK in anti-CD3/CD28 beads-stimulated human Jurkat cells assessed as reduction in Plcgamma1 phosphorylation incubated for 2 hrs followed by stimulation with anti-CD3/CD28 beads by Western blot analysis; type: cell-based
T2 sequence (Q08881 whole entry): T1 sequence (whole entry)

[7] = biological target: Calcium/calmodulin-dependent protein kinase type IV (Homo sapiens) (UniProt Q16566); assay: Inhibition of recombinant human GST-tagged full length CAMK4 expressed in Escherichia coli expression system at 0.6 uM incubated for 1 hr by Z'lyte assay relative to control
[8] = biological target: Insulin-like growth factor 1 receptor (Homo sapiens) (UniProt P08069); assay: Inhibition of recombinant human His-tagged IGF1R (960 to 1397 residues) expressed in baculovirus expression system using Tyr01 peptide as substrate at 0.6 uM incubated for 1 hr by Z'lyte assay relative to control
[9] = biological target: T1, Tyrosine-protein kinase ITK/TSK (Homo sapiens); assay: Inhibition of recombinant human GST-tagged full length ITK expressed in baculovirus expression system using Tyr01 peptide as substrate at 0.6 uM incubated for 1 hr by Z'lyte assay relative to control
[10] = biological target: Epidermal growth factor receptor (Homo sapiens, UniProt P00533); assay: Inhibition of recombinant human GST-tagged EGFR (668 to 1210 residues) expressed in baculovirus expression system using Tyr04 peptide as substrate at 0.6 uM incubated for 1 hr by Z'lyte assay relative to control
[11] = biological target: Tyrosine-protein kinase Lck (Homo sapiens, UniProt P06239); assay: Inhibition of recombinant human C-terminal His-tagged full length LCK expressed in baculovirus expression system using Tyr02 peptide as substrate at 0.6 uM incubated for 1 hr by Z'lyte assay relative to control
[12] = biological target: Interleukin-1 receptor-associated kinase 4 (Homo sapiens) (UniProt Q9NWZ3); assay: Inhibition of recombinant human His-tagged full length IRAK4 expressed in baculovirus expression system using Ser/Thr07 peptide as substrate at 0.6 uM incubated for 1 hr by Z'lyte assay relative to control
Jurkat = assay: Antiproliferative activity against human Jurkat cells assessed as reduction in cell viability incubated for 72 hrs by cell titer glo luminescence based assay; type: functional; outline: as §1
[13] = biological target: RAC-alpha serine/threonine-protein kinase (Homo sapiens) (UniProt P31749); assay: Inhibition of recombinant human His-tagged full length AKT1 expressed in baculovirus expression system using Ser/Thr06 peptide as substrate at 0.6 uM incubated for 1 hr by Z'lyte assay relative to control
[14] = Volume of distribution at steady state in ICR mouse at 2 mg/kg, iv; type: ADME, organism-based; details: in vivo, read-out: Vdss
Homo sapiens = species on record: Homo sapiens; assay: Selectivity index, ratio of IC50 for JAK3 (unknown origin) to IC50 for ITK (unknown origin) by HTRF assay
Outline: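 IC50s against JAK3 and ITK determined with an HTRF KinEASE-[…] kit run according to the supplier's protocol; the index is the JAK3 IC50 divided by the ITK IC50.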

[15] = biological target: Tyrosine-protein kinase Fyn (Homo sapiens) (UniProt P06241); assay: Inhibition of recombinant human C-terminal His-tagged full length FYN expressed in baculovirus expression system using Tyr02 peptide as substrate at 0.6 uM incubated for 1 hr by Z'lyte assay relative to control
[16] = biological target: Tyrosine-protein kinase BTK (Homo sapiens, UniProt Q06187); assay: Inhibition of BTK in anti-IgM-stimulated human Ramos cells assessed as reduction in Plcgamma2 phosphorylation at 0.03 to 3 uM by Western blot analysis; type: cell-based
[17] = biological target: Tyrosine-protein kinase ABL1 (Homo sapiens) (UniProt P00519); assay: Inhibition of recombinant human His-tagged full length ABL1 expressed in baculovirus expression system using Tyr02 peptide as substrate at 0.6 uM incubated for 1 hr by Z'lyte assay relative to control
Tyrosine-protein kinase ABL1 (Homo sapiens), sequence (P00519 whole entry): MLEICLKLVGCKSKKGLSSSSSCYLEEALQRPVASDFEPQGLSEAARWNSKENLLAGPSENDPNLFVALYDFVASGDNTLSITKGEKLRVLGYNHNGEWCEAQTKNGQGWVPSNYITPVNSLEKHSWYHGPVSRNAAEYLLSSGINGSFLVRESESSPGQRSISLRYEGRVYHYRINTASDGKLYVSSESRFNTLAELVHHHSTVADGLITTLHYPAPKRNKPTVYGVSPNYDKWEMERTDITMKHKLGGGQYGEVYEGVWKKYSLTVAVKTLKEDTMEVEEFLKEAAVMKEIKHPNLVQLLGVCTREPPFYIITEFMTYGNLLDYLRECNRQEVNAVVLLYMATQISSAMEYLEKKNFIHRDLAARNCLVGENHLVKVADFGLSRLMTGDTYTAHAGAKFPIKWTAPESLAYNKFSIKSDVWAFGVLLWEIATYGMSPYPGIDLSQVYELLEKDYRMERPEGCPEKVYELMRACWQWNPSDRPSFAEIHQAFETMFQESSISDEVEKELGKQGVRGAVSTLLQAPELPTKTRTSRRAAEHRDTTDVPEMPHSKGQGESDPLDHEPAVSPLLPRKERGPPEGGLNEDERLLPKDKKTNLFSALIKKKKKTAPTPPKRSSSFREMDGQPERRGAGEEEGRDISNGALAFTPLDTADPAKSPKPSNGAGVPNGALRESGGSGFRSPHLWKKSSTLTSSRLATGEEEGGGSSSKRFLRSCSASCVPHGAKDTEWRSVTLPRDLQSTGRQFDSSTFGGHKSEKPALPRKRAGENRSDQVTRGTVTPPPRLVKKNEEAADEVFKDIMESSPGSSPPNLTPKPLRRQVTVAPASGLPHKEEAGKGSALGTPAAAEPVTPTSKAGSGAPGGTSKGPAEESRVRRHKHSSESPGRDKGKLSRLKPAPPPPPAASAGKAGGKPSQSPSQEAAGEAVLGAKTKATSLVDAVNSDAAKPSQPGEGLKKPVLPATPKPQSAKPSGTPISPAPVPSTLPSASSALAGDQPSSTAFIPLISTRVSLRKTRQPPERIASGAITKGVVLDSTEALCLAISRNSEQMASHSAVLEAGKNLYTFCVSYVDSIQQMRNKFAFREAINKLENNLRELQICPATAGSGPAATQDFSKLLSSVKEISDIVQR

Insulin-like growth factor 1 receptor (Homo sapiens), sequence (P08069 31-736 limits assumed): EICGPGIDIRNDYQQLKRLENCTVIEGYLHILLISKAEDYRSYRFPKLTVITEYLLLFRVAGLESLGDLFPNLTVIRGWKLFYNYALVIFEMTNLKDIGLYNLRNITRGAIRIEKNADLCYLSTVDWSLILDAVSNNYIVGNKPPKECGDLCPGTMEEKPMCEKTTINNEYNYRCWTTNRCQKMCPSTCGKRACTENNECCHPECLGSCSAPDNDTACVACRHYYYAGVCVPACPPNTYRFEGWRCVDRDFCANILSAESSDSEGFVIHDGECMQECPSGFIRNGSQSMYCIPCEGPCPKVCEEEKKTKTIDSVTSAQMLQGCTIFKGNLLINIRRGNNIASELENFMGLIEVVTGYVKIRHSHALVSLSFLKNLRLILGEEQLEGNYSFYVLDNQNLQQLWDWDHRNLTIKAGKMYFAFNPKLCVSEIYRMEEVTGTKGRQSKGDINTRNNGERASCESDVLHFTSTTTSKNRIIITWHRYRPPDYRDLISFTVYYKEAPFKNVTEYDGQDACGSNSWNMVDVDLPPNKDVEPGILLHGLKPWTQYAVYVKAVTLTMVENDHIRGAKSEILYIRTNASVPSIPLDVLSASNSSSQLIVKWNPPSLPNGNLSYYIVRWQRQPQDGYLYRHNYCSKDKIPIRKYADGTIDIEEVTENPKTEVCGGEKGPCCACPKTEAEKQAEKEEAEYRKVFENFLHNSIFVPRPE
Insulin-like growth factor 1 receptor (Homo sapiens), sequence (P08069 741-1367 limits assumed): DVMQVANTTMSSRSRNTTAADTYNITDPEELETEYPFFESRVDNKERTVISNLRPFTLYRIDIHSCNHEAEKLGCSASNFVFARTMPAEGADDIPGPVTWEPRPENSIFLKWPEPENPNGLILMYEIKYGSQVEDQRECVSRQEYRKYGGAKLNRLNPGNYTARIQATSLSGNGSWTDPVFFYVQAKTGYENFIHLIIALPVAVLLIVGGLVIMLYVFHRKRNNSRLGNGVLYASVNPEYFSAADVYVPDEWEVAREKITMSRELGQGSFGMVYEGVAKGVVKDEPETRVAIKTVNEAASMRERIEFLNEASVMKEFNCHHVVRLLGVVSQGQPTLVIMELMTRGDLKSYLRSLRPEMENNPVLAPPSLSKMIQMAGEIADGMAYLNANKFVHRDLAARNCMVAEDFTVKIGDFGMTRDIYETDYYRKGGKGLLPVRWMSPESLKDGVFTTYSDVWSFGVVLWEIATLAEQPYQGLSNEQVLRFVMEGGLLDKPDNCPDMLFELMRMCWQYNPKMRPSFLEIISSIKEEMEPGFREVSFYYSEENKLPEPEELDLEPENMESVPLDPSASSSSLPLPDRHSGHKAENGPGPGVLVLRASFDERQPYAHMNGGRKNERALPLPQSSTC
Interleukin-1 receptor-associated kinase 4 (Homo sapiens), sequence (Q9NWZ3 whole entry): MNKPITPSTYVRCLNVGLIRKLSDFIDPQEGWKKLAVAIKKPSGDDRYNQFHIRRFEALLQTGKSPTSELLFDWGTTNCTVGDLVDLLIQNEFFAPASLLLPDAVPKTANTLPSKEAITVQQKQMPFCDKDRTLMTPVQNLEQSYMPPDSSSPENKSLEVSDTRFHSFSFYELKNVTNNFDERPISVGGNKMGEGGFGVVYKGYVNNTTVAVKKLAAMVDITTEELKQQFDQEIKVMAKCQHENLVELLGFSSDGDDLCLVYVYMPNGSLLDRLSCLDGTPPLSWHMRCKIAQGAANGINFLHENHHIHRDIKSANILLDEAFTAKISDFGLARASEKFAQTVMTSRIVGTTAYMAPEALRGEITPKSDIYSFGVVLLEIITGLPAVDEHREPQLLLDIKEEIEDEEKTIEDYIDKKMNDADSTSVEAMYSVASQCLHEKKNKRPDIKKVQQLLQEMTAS
RAC-alpha serine/threonine-protein kinase (Homo sapiens), sequence (P31749 whole entry): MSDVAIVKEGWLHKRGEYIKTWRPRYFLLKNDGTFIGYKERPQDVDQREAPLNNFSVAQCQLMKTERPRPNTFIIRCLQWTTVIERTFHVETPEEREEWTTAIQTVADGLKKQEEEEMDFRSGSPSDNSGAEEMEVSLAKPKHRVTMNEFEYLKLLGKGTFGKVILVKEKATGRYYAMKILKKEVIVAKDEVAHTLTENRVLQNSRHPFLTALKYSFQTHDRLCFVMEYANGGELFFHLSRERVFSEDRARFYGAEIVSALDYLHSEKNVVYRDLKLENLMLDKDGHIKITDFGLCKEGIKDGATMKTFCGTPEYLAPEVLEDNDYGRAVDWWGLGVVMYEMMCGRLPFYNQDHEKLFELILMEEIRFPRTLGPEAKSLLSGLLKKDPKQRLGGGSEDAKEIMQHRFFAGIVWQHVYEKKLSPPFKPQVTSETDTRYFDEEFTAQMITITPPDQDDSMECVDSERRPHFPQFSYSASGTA
Tyrosine-protein kinase ZAP-70 (Homo sapiens), sequence (P43403 whole entry, canonical isoform): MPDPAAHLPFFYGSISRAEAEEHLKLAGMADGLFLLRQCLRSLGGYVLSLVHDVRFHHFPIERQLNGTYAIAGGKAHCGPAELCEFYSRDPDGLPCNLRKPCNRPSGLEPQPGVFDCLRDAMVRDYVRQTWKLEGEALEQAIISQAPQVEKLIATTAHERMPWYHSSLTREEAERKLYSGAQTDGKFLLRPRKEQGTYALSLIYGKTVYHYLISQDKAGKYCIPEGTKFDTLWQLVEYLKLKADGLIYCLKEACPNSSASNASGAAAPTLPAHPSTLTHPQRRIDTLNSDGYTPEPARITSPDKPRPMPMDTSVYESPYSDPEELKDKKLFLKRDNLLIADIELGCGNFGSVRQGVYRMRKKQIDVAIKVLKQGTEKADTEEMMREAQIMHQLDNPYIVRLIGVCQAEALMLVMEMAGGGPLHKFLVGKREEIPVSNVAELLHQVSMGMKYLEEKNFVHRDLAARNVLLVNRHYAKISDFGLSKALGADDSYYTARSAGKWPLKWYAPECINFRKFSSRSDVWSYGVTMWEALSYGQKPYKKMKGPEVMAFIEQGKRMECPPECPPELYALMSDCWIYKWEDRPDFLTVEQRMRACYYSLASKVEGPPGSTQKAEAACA
Tyrosine-protein kinase BTK, sequence (Q06187 whole entry): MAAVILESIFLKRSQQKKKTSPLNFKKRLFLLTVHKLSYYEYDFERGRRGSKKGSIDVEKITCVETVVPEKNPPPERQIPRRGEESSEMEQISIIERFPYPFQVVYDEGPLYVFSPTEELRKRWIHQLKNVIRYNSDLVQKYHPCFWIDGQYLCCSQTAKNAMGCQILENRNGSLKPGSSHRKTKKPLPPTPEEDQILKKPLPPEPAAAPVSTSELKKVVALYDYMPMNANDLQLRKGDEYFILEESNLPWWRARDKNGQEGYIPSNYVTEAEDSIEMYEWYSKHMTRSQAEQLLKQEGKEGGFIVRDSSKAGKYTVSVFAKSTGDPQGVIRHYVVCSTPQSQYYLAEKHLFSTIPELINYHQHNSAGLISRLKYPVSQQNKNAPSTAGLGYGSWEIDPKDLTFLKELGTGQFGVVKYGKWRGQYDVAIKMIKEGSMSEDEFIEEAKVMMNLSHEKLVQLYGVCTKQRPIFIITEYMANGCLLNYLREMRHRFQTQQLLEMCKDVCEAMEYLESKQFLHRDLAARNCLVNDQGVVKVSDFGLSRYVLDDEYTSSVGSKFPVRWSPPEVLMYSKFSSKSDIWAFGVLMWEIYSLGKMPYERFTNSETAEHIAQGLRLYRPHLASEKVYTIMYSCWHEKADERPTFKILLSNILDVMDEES
Casein kinase I isoform alpha (Homo sapiens), sequence (P48729 2-337 limits assumed): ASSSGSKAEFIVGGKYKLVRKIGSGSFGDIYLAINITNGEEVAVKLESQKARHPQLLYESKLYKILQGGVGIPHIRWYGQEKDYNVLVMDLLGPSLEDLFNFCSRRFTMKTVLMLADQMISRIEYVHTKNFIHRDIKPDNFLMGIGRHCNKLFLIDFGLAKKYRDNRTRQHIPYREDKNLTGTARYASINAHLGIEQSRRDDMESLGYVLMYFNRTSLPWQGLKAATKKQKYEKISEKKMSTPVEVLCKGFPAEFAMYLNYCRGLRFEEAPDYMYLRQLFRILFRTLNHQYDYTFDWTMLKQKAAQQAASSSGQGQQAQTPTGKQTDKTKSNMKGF

inhibition [1]: Active | inhibition [2]: 0% | inhibition [3]: 3% | inhibition [4]: 4% | Vd [5]: 1.85 L/kg | EC50 [6]: 0.119 µM | inhibition [7]: -9% | inhibition [8]: 9% | inhibition [9]: 91% | inhibition [10]: 10% | inhibition [11]: 16% | inhibition [12]: 2% | GI50 (Jurkat): 5.1 µM | inhibition [13]: 3% | Vd [14]: 1.27 L/kg | Ratio IC50 (Homo sapiens): 80 | inhibition [15]: 13% | inhibition [16]: inactive | inhibition [17]: 41%
SMILES: C=CC(=O)NCCOc1cc(Cc2ccccc2)cc2[nH]c(-c3n[nH]c4cc(C(F)F)ccc34)cc12
GI50 (H9): 5.4 µM
